Results as given in ChEMBL document CHEMBL1141560, “Alpha,beta-cyclic-beta-benzamido hydroxamic acids: novel templates for the design, synthesis, and evaluation of selective inhibitors of TNF-alpha converting enzyme (TACE)” (Bioorg Med Chem Lett, 2008).

Assays:
Type in all cases: ADME, organism-based
[1] = Half life in rat at 5.0 mg/kg, iv; set-up: dose 5 mg/kg, route intravenous; settings: in vivo
In short: (§1)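 Rats given 5.0 mg/kg IV or PO by n-in-1 cassette dosing; three animals per dosing group, parameters reported as the group average.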

[2] = Clearance in rat at 5.0 mg/kg, iv; set-up: dose 5 mg/kg, route intravenous; settings: in vivo; in short: as §1
[3] = Volume of distribution at steady state in rat at 5.0 mg/kg, iv; set-up: dose 5 mg/kg, route intravenous; settings: in vivo, read-out: Vdss; in short: as §1
[4] = AUC in rat at 5.0 mg/kg, iv; set-up: dose 5 mg/kg, route intravenous; settings: plasma; in short: as §1
[5] = Half life in rat at 5.0 mg/kg, po; set-up: dose 5 mg/kg, route oral; settings: in vivo; in short: as §1
[6] = AUC in rat at 5.0 mg/kg, po; set-up: dose 5 mg/kg, route oral; settings: plasma; in short: as §1
[7] = Oral bioavailability in rat at 5.0 mg/kg; settings: in vivo; in short: as §1
[8] = Oral bioavailability in rat; settings: in vivo
[9] = Half life in rat at […], iv; set-up: dose 3.3 mg/kg, route intravenous; settings: in vivo
[10] = Clearance in rat at […], iv; set-up: dose 3.3 mg/kg, route intravenous; settings: in vivo
[11] = Volume of distribution at steady state in rat at […], iv; set-up: dose 3.3 mg/kg, route intravenous; settings: in vivo, read-out: Vdss
[12] = AUC in rat at […], iv; set-up: dose 3.3 mg/kg, route intravenous; settings: plasma
[13] = Half life in rat at […], po; set-up: dose 3.3 mg/kg, route oral; settings: in vivo
[14] = AUC in rat at […], po; set-up: dose 3.3 mg/kg, route oral; settings: plasma
[15] = Oral bioavailability in rat at […]; settings: in vivo

Cc1cc(COc2ccc(C(=O)N[C@@H]3COC[C@@H]3C(=O)NO)cc2)c2ccccc2n1
half-life [1]: 126 min
clearance [2]: 38.3 mL/min/kg
Vd [3]: 0.8 L/kg
AUC [4]: 4.06 µM·h
half-life [5]: 174 min
AUC [6]: 0.846 µM·h
bioavailability [7]: 21%

Cc1cc(COc2ccc(C(=O)N[C@@H]3CN(S(C)(=O)=O)C[C@@H]3C(=O)NO)cc2)c2ccccc2n1
bioavailability [8]: 3%

C#CCN1C[C@H](C(=O)NO)[C@H](NC(=O)c2ccc(OCc3cc(C)nc4ccccc34)cc2)C1
half-life [9]: 174 min
clearance [10]: 55 mL/min/kg
Vd [11]: 1.7 L/kg
AUC [12]: 2.23 µM·h
half-life [13]: 186 min
AUC [14]: 0.567 µM·h
bioavailability [15]: 25%
